Data published in PubChem BioAssay.
The source made the active and inactive calls.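 Rule for the calls, unless noted: active = mean duplicate activation above the buffer control mean plus 5 SD of those controls; inactive = the rest.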

How the values were obtained:
[1] = nonspecific flux increase, KCNQ1-free cells – parental CHO cells, counter-screen for KCNQ1 potentiator project (AID 493006;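 active = duplicate-averaged activation above buffer control mean plus 5 SD of those controls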); settings: parental CHO-K1 cells, FluxOR thallium flux, at 10 µM; hits give high values
Summary of the method: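 Benchmarks – buffer and R-L3 controls · Assay system – untransfected host CHO-K1 cells with FluxOR thallium dye · Measure – fluorescence change ratio scaled 0% buffer, 100% R-L3 · Technique – kinetic thallium-flux fluorescence · Timing – overnight 37 °C plating, 90 min RT dye, 20 min compound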

[2] = molecular target: Potassium voltage-gated channel subfamily KQT member 1 (Homo sapiens) (UniProt P51787); test: enhancement of KCNQ1 channel thallium flux – FluxOR thallium flux, CHO cells, duplicates, confirmation (AID 493007;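 active = potentiation averaged over duplicate wells exceeding buffer-only control mean by more than 3 SD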;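 for outcome: cells depolarized by a potassium plus thallium sulfate stimulus after compound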); settings: KCNQ1 cell line, FluxOR thallium flux fluorescence, at 10 µM; hits give high values, % of reference activator effect, buffer zero
Chain of Potassium voltage-gated channel subfamily KQT member 1 (Homo sapiens) (P51787 whole entry, looked up): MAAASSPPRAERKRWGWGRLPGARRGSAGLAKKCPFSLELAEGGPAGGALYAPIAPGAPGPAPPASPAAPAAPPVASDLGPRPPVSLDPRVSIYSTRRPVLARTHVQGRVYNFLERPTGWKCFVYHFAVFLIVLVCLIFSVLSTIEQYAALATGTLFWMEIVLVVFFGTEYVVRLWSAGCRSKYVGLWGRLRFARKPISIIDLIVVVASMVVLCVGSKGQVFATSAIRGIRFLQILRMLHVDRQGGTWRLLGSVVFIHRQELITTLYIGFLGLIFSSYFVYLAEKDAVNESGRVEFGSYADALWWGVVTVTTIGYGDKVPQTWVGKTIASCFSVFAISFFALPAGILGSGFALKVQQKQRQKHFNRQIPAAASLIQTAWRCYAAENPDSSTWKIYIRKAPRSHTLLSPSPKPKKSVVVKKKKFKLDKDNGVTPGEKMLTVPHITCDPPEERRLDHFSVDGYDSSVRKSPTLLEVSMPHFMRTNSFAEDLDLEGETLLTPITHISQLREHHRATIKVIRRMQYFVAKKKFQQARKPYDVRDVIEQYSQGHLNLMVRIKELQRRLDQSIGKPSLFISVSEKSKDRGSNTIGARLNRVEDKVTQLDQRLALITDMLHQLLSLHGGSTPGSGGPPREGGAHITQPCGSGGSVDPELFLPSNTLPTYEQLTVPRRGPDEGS
Summary of the method: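 Material: CHO cells stably expressing the KCNQ1 potassium channel / Times: dye 90 min then compound 20 min, both at room temperature / Detection: kinetic thallium influx fluorescence with FluxOR dye, 10 s baseline, 110 s post-stimulus / Benchmarks: buffer-only wells as 0% and R-L3 activator as 100% / Replicates: each compound tested in duplicate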

[3] = molecular target: Potassium voltage-gated channel subfamily KQT member 2 (Rattus norvegicus) (UniProt O88943); test: KCNQ2 thallium flux enhancement – KCNQ2-CHO-K1 cells, selectivity assay for KCNQ1 potentiator project (AID 493009;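 active = mean duplicate potentiation above the buffer control mean plus 5 SD of buffer wells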;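 note: assay conditions were tuned for KCNQ1 rather than KCNQ2 modulators; signal is max minus min fluorescence divided by baseline after thallium stimulus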); settings: FluxOR thallium flux fluorescence, at 10 µM; hits give high values, scaled: buffer 0, activator control 100
Chain of Potassium voltage-gated channel subfamily KQT member 2 (Rattus norvegicus) (O88943 whole entry, looked up): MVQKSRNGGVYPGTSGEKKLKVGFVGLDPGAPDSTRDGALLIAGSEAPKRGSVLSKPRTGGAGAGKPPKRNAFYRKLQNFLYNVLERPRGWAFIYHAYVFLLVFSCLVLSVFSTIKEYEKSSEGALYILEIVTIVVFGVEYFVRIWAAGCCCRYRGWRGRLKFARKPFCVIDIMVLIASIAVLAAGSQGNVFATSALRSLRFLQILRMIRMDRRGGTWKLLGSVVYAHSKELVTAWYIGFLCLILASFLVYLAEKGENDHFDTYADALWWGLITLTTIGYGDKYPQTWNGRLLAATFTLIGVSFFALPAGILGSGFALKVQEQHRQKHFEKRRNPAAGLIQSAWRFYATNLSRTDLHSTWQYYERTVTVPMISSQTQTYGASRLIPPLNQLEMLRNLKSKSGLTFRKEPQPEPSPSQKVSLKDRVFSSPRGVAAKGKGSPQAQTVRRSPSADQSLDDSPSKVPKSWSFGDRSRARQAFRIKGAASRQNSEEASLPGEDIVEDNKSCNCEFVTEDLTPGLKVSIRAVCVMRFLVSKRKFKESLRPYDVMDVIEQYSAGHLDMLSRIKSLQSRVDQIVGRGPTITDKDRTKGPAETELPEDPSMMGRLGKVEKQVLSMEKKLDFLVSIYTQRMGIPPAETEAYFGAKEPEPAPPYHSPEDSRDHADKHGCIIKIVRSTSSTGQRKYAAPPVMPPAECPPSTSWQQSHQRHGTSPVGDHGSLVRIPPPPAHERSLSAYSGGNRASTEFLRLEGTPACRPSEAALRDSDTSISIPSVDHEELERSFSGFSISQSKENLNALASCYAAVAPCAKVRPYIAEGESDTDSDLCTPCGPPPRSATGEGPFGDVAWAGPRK

[4] = molecular target: Potassium voltage-gated channel subfamily KQT member 1 (Homo sapiens) (UniProt P51787); test: KCNQ1 activators by electrophysiology – IonWorks patch clamp, KCNQ1-CHO cells, orthogonal assay for KCNQ1 potentiator project, confirmation (AID 493184;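 active = current rise at least 3 SD above the untreated control mean in each of two repeat wells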;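 for current potentiation: percent change of the same well's current before compound addition so 0% = no change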); settings: automated patch clamp current, at 10 µM; hits give high values
Summary of the method: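 Probe or stimulus: depolarizing pulse to +40 mV from -90 mV; Material: CHO cells carrying KCNQ1; Compound: one dose, 10 µM final; Signal: automated voltage clamp, amphotericin B perforated patch; Read-out basis: percent current increase versus pre-compound level; Buffer or medium: pH 7.4 external bath; Replication: duplicates.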

[5] = molecular target: Potassium voltage-gated channel subfamily E member 1 (Homo sapiens) + Potassium voltage-gated channel subfamily KQT member 1 (Homo sapiens) (UniProt P15382+P51787); test: KCNQ1-E1 channel activation – thallium flux, CHO-K1 KCNQ1/E1 cells, selectivity assay for KCNQ1 potentiator project, confirmation (AID 493186); settings: FluxOR thallium flux, at 10 µM; hits give high values
Chain of Potassium voltage-gated channel subfamily E member 1 (Homo sapiens) + Potassium voltage-gated channel subfamily KQT member 1 (Homo sapiens) (P51787 whole entry, looked up): as the sequence (P51787 whole entry, looked up) above
Summary of the method: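 system = KCNQ1/E1-expressing stable CHO-K1 cell line | doses = single compound concentration per well | times = dye 90 min, compound 20 min, room temperature | measured by = FluxOR Tl+ flux fluorescence, kinetic read | evaluation = fluorescence rise relative to baseline, as percent of R-L3 response above buffer | controls = buffer and R-L3 | replicates = duplicate wells per compound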

CN(C1CCCCC1)S(=O)(=O)c1ccc(NC(=S)NC(=O)c2cccs2)cc1
active: potentiation [2] 30% | potentiation [3] 155%
inactive: outcome [1] | outcome [4] | outcome [5]

Cc1ccc(NC(=S)NC(=O)c2ccc(-c3ccccc3)cc2)c(C)c1
inactive: outcome [1] | outcome [2] | outcome [3] | outcome [4] | outcome [5]

S=C1N(c2ccccc2)C(c2ccccc2)N2CCCN12 (stereo not given)
inactive: outcome [1] | outcome [2] | outcome [3] | outcome [4] | outcome [5]

COC(=O)N/N=C/c1cc(C)n(-c2ccc(F)cc2)c1C
inactive: outcome [1] | outcome [2] | outcome [3] | outcome [4] | outcome [5]

O=C(NNc1ncc(C(F)(F)F)cc1Cl)c1ccc(Cl)c(Cl)c1
inactive: outcome [1] | outcome [2] | outcome [4] | outcome [5]
active: potentiation [3] 198%

O=C(NC(=S)Nc1cc(C(F)(F)F)ccc1N1CCOCC1)c1sc2ccccc2c1Cl
inactive: outcome [1] | outcome [2] | outcome [3] | outcome [4] | outcome [5]

CCC1CCCCN1CCCNC(=O)CSc1nc2nc(C)c(Cc3ccccc3)c(C)n2n1 (stereo not given)
inactive: outcome [1] | outcome [2] | outcome [3] | outcome [4] | outcome [5]

O=C1c2ccccc2C(=O)C12OC2c1cccc2ccccc12 (stereo not given)
inactive: outcome [1] | outcome [2] | outcome [3] | outcome [4] | outcome [5]

O=C(NC(=S)NCCc1ccccc1)c1ccco1
inactive: outcome [1] | outcome [2] | outcome [3] | outcome [4] | outcome [5]

COc1cccc(NC(=S)NC(=O)c2c(Cl)c(C)nn2C)c1
inactive: outcome [1] | outcome [2] | outcome [3] | outcome [4] | outcome [5]

CC1CCCCN1CCCNC(=O)Cn1ncc2c([nH]c3ccccc32)c1=O (stereo not given)
inactive: outcome [1] | outcome [2] | outcome [3] | outcome [4] | outcome [5]

CCN(CC)CCNc1ncnc2c1sc1nc(N3CCCC3)c3c(c12)CC(C)(C)OC3
inactive: outcome [1] | outcome [2] | outcome [3] | outcome [4] | outcome [5]

Cc1ccc(/C=N/NC(=O)c2cc(C3CC3)nc3ccccc23)o1
active: potentiation [2] 29.5%
inactive: outcome [1] | outcome [3] | outcome [4] | outcome [5]

CCOC(=O)c1sc(NC(=S)NC(=O)c2ccccc2)nc1C
inactive: outcome [1] | outcome [2] | outcome [3] | outcome [4] | outcome [5]

C/C(=N\Nc1nc2ccccc2s1)c1ccc(Br)s1
inactive: outcome [1] | outcome [2] | outcome [3] | outcome [4] | outcome [5]

CCCN(CCC)Cc1c(C(=O)N/N=C/C(C)=C\c2ccco2)nnn1-c1nonc1N
inactive: outcome [1] | outcome [2] | outcome [3] | outcome [4] | outcome [5]

CN(C)CCNc1nc2sc3c(c2c(=O)n1CCc1ccccc1)CCCCC3
inactive: outcome [1] | outcome [3] | outcome [4] | outcome [5]
active: potentiation [2] 19%

COc1ccc(CNC(=O)CSc2nc3ccc(OC)cc3[nH]2)cc1
inactive: outcome [1] | outcome [2] | outcome [3] | outcome [4] | outcome [5]

Cc1ccc(S(=O)(=O)N2CCN(C(=O)c3ccc(Br)o3)CC2)c(C)c1
inactive: outcome [1] | outcome [2] | outcome [3] | outcome [4] | outcome [5]

O=C(NC(=S)Nc1cccc(Cl)c1N1CCCCC1)c1cccs1
inactive: outcome [1] | outcome [3] | outcome [4] | outcome [5]
active: potentiation [2] 54%

Cc1ccc(C(=O)NC(=S)N2CCN(c3cc(C)ccc3C)CC2)cc1
active: potentiation [2] 50%
inactive: outcome [1] | outcome [3] | outcome [4] | outcome [5]

CCOC(=O)N1CCN(C(=S)NC(=O)c2ccc(F)c(F)c2)CC1
inactive: outcome [1] | outcome [2] | outcome [3] | outcome [4] | outcome [5]

S=C(Nc1ccccc1)Nc1nc2ccccc2n1CCOc1ccc(Cl)cc1
inactive: outcome [1] | outcome [2] | outcome [3] | outcome [4] | outcome [5]

Cc1nc2c3cc(F)ccc3n(CCN3CCCCC3)c2s1
inactive: outcome [1] | outcome [3] | outcome [4] | outcome [5]
active: potentiation [2] 35%

Cc1cc(-c2cccnc2)c(C#N)c(SCC#N)n1
inactive: outcome [1] | outcome [2] | outcome [3] | outcome [4] | outcome [5]

O=C(O)c1cc2cc(F)ccc2[nH]1
inactive: outcome [1] | outcome [2] | outcome [3] | outcome [4] | outcome [5]

Cc1ccccc1C(OCCN(C)C)C1CCCCC1 (stereo not given)
inactive: outcome [1] | outcome [2] | outcome [3] | outcome [4] | outcome [5]

COc1ccc(CC(=O)NC(=S)Nc2cccc(C)c2)cc1
inactive: outcome [1] | outcome [2] | outcome [3] | outcome [4] | outcome [5]

CC(C)CNC(=S)NC(=O)c1ccc([N+](=O)[O-])cc1
inactive: outcome [1] | outcome [2] | outcome [3] | outcome [4] | outcome [5]

Cc1ccc(NC(=S)c2nc3ccccc3s2)cc1
active: potentiation [2] 32%
inactive: outcome [1] | outcome [3] | outcome [4] | outcome [5]

Oc1ccc(Br)cc1C=Nc1ccc(Cl)cc1
inactive: outcome [1] | outcome [2] | outcome [3] | outcome [4] | outcome [5]

COc1ccc(NC(=S)NCCC(c2ccccc2)c2ccccc2)c(OC)c1
inactive: outcome [1] | outcome [3] | outcome [4] | outcome [5]
active: potentiation [2] 72.5%

CCCCS(=O)(=O)/C=C\C=C/S(=O)(=O)CCCC
inactive: outcome [1] | outcome [2] | outcome [3] | outcome [4] | outcome [5]

COc1ccc(-c2nn(-c3ccccc3)cc2C(=O)NC(=S)NNC(=O)c2ccncc2)cc1
active: potentiation [2] 17.5%
inactive: outcome [1] | outcome [3] | outcome [4] | outcome [5]

NC(=O)c1ccsc1NC(=O)COC(=O)Cc1ccsc1
active: potentiation [2] 182%
inactive: outcome [1] | outcome [3] | outcome [4] | outcome [5]

Cc1cc(/C=N/n2cnnc2)c(C)n1-c1cc(Cl)ccc1Cl
inactive: outcome [1] | outcome [2] | outcome [3] | outcome [5]
active: current potentiation [4] 18.5%

CCCOc1ccccc1NS(=O)(=O)c1ccc2[nH]c(=O)[nH]c2c1
inactive: outcome [1] | outcome [2] | outcome [3] | outcome [4] | outcome [5]

COc1ccc(C2(C)CC(C)(C)Nc3ccccc32)cc1 (stereo not given)
active: potentiation [2] 68.5%
inactive: outcome [1] | outcome [3] | outcome [4] | outcome [5]

Cc1ccsc1/C=N\NC(=O)c1n[nH]c2c1CCC2
inactive: outcome [1] | outcome [2] | outcome [3] | outcome [4] | outcome [5]

CC(C)CCn1c(SCC(=O)NC2CC2)nc2cc(Cl)ccc2c1=O
inactive: outcome [1] | outcome [2] | outcome [3] | outcome [4] | outcome [5]

CN1CCN(C(c2ccc(Cl)cc2)c2cc(Cl)c3cccnc3c2O)CC1 (stereo not given)
inactive: outcome [1] | outcome [2] | outcome [3] | outcome [4] | outcome [5]

c1ccc(CNc2nc3ccccc3[nH]2)cc1
inactive: outcome [1] | outcome [2] | outcome [3] | outcome [4] | outcome [5]

O=C(NC(=S)Nc1cc(C(F)(F)F)ccc1Cl)c1ccccc1
inactive: outcome [1] | outcome [2] | outcome [3] | outcome [4] | outcome [5]

O=C(NCc1ccccc1)c1ccc2c(c1)C(=O)N(Cc1cccnc1)C2=O
inactive: outcome [1] | outcome [3] | outcome [4] | outcome [5]
active: potentiation [2] 17.5%

C/C(=N\Nc1cccc2cccnc12)c1ccc[nH]1
inactive: outcome [1] | outcome [3] | outcome [4] | outcome [5]
active: potentiation [2] 30%

S=c1[nH]nc(-c2ccco2)n1/N=C/c1cccc(Cl)c1Cl
active: potentiation [2] 23.5%
inactive: outcome [1] | outcome [3] | outcome [4] | outcome [5]

Cc1ccc(-n2c(C)cc(/C=N/NC(=O)c3ccncc3)c2C)cc1C
inactive: outcome [1] | outcome [3] | outcome [4] | outcome [5]
active: potentiation [2] 30%

CCn1c(CN2CCN(c3ccc(OC)cc3)CC2)nc2cc(S(=O)(=O)N(C)C)ccc21
inactive: outcome [1] | outcome [2] | outcome [3] | outcome [4] | outcome [5]

CCOC(=O)c1[nH]c2cc(OC)c(OC)cc2c1NC(=O)CN(C)C1CCCCC1
active: potentiation [2] 18%
inactive: outcome [1] | outcome [3] | outcome [4] | outcome [5]

Cc1cc(C(=O)NCc2ccc(S(N)(=O)=O)cc2)ccc1[N+](=O)[O-]
inactive: outcome [1] | outcome [2] | outcome [3] | outcome [4] | outcome [5]

O=C1CCCCCN1Sc1ccccc1
inactive: outcome [1] | outcome [3] | outcome [4] | outcome [5]
active: potentiation [2] 18.5%

CCOC(=O)c1ccc(-n2c(CN3CCOCC3)nc3ccc([N+](=O)[O-])cc3c2=O)cc1
inactive: outcome [1] | outcome [2] | outcome [3] | outcome [4] | outcome [5]

CC12CCC(C(=O)N(CSC(=S)N/N=C\c3ccccc3)C1=O)C2(C)C (stereo not given)
active: potentiation [2] 33.5%
inactive: outcome [1] | outcome [3] | outcome [4] | outcome [5]

CSc1ncc(C(=O)Nc2ccccc2Cl)c(C)n1
inactive: outcome [1] | outcome [2] | outcome [3] | outcome [4] | outcome [5]

CC(C)(C)c1ccc(-n2nc(C#N)c(Cl)cc2=O)cc1
inactive: outcome [1] | outcome [2] | outcome [3] | outcome [4] | outcome [5]

COc1cc(OC)cc(-c2nnc(Nc3nc4c(F)cccc4s3)o2)c1
inactive: outcome [1] | outcome [2] | outcome [3] | outcome [4] | outcome [5]

O=C1C(Nc2ccc(O)cc2)=C/C(=N/S(=O)(=O)c2cccs2)c2ccccc21
active: potentiation [2] 17.5%
inactive: outcome [1] | outcome [3] | outcome [4] | outcome [5]
